Experimental data reported in ChEMBL document CHEMBL4732057, “Design, synthesis and biological evaluation of second-generation benzoylpiperidine derivatives as reversible monoacylglycerol lipase (MAGL) inhibitors” (Eur J Med Chem, 2021).

Columns and labels:
[1] = molecular target: T1, Monoglyceride lipase (Homo sapiens, UniProt Q99685); test: Inhibition of human recombinant MAGL using 4-nitrophenylacetate as substrate incubated for 30 mins by microplate reader assay
T1 sequence (Q99685 whole entry): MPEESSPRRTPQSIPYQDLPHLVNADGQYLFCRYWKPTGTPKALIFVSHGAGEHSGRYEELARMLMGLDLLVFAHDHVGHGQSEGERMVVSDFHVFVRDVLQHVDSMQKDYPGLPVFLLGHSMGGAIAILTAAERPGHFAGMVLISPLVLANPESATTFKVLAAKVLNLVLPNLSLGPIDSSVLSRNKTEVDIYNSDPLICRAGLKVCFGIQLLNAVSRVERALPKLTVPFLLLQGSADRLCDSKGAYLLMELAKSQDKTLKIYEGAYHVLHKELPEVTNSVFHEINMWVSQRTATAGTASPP
In short: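 Human recombinant MAGL, 11 ng/well, in 10 mM Tris pH 7.2 with 1 mM EDTA and 0.1 mg/mL BSA, at room temperature. 4-NPA 133.3 µM stock added; enzyme added last. Absorbance at 405 nm after 30 min, minus a no-enzyme blank for each concentration. Sigmoidal fit; duplicates of three independent experiments.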

[2] = molecular target: Cannabinoid receptor 1 (CB1) (Homo sapiens, UniProt P21554); test: Displacement of [3H]CP55940 from human CB1 receptor at 10 uM incubated for 90 mins by radioligand binding assay; details: probe [3H]CP55940
In short: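 Membranes expressing hCB1 or hCB2 in 50 mM Tris-HCl, 2.5 mM EDTA, 5 mM MgCl2, 0.5% BSA, pH 7.4, incubated with compound and 0.5 nM [3H]CP55,940 for 90 min at 30 °C. Nonspecific binding with 10 µM […]; filtered and counted. Screening at 10 µM; two experiments in triplicate.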

Cannabinoid receptor 1 (CB1), sequence (P21554 whole entry): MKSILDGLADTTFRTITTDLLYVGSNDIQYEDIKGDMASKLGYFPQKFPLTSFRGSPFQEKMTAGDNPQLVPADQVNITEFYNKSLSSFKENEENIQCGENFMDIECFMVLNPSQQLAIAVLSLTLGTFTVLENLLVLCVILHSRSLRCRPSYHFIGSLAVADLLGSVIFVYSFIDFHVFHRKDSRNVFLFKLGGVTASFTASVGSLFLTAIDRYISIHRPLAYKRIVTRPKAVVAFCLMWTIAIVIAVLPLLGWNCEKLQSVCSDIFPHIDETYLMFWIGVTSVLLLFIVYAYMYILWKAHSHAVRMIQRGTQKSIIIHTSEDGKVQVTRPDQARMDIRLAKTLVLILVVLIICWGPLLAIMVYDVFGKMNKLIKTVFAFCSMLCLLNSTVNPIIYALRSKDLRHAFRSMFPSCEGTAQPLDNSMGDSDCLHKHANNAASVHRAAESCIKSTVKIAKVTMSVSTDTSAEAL

IC50 [1] | inhibition at 1.5 h, 10 µM [2] | Compound
36 nM | < 10% | O=C(c1ccc(Cc2ccccc2)cc1)C1CCN(C(=O)c2cc(O)c(F)cc2F)CC1
18 nM | < 10% | O=C(c1ccc(Sc2ccccc2)cc1)C1CCN(C(=O)c2cc(O)c(F)cc2F)CC1
30 nM | < 10% | O=C(c1ccc(Sc2ccccc2)cc1)C1CCN(C(=O)c2cc(O)ccc2F)CC1
49 nM | < 10% | O=C(c1ccc(Cc2ccccc2)cc1)C1CCN(C(=O)c2cc(O)ccc2F)CC1
